# Measured values published in the M2OR odorant receptor database.
# Columns and labels:
# Details in all cases: stereoisomer not certain
# UniProt A2ATE5 = molecular target: T1, UniProt A2ATE5
# T1 sequence (whole entry): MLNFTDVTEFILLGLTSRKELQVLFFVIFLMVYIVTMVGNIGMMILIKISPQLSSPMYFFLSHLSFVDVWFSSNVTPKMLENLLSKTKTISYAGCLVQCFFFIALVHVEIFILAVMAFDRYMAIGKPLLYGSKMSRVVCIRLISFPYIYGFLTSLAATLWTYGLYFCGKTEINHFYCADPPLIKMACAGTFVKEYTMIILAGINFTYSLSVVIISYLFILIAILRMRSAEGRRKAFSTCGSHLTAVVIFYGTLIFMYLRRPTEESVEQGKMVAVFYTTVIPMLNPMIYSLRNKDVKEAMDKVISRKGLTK
# Outline: (§1)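 Each receptor–molecule pair is labelled responsive or non-responsive (inactive) according to whether the original authors judged the measured signal statistically different from baseline. The data were taken from the main text and supplementary material of published papers and checked for typos and inconsistencies. Assay methods differed by source, with transient luciferase assays in mammalian cell lines being common.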
# UniProt A2AVB0 = molecular target: T2, UniProt A2AVB0
# T2 sequence (whole entry): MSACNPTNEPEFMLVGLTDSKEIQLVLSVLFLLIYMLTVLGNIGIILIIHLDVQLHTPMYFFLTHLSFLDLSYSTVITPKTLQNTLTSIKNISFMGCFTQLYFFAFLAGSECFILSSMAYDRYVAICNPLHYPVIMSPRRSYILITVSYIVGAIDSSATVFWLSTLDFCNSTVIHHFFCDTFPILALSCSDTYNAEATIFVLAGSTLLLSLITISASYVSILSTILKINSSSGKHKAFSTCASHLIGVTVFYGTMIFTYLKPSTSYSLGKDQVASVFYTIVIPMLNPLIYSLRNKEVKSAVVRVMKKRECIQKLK
# Outline: as §1
# UniProt E9PVX1 = molecular target: T3, UniProt E9PVX1
# T3 sequence (whole entry): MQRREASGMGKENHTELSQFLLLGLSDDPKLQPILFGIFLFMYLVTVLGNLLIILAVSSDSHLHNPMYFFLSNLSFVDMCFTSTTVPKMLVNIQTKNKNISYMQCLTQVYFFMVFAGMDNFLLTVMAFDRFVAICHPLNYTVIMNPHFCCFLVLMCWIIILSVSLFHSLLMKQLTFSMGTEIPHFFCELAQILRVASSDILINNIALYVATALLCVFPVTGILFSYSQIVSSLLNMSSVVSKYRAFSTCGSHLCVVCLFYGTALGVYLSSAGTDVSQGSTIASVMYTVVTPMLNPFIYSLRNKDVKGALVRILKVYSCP
# Outline: as §1
# UniProt E1BM68 = molecular target: T4, UniProt E1BM68
# T4 sequence (whole entry): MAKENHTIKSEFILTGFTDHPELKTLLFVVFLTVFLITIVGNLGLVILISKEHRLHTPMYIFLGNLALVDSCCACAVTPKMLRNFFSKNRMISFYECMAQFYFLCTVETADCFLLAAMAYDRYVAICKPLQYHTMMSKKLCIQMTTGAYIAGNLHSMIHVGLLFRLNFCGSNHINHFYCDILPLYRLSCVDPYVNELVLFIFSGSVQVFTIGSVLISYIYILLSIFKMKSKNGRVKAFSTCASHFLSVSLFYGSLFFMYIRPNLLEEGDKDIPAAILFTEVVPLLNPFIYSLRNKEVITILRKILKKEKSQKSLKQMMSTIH
# Outline: as §1
# UniProt A2AVB5 = molecular target: T5, UniProt A2AVB5
# T5 sequence (whole entry): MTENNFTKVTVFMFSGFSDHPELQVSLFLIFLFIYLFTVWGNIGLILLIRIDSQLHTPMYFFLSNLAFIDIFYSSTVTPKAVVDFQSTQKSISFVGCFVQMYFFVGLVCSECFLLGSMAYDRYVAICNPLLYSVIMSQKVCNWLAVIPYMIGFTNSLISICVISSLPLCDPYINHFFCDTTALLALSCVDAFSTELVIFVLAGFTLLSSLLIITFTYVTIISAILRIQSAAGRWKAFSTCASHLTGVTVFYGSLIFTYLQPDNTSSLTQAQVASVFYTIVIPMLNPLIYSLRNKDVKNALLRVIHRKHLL
# Outline: as §1
# UniProt B2RVX8 = molecular target: T6, UniProt B2RVX8
# T6 sequence (whole entry): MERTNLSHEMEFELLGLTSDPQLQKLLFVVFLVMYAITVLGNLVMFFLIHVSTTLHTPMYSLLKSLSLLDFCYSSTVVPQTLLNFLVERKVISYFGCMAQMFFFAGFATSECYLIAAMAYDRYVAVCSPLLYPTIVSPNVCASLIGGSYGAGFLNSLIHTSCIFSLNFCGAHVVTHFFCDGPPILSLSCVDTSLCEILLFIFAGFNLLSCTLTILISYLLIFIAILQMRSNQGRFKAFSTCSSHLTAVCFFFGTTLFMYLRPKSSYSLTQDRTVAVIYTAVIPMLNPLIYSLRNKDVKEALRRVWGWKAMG
# Outline: as §1
# UniProt E9PX47 = molecular target: T7, UniProt E9PX47
# T7 sequence (whole entry): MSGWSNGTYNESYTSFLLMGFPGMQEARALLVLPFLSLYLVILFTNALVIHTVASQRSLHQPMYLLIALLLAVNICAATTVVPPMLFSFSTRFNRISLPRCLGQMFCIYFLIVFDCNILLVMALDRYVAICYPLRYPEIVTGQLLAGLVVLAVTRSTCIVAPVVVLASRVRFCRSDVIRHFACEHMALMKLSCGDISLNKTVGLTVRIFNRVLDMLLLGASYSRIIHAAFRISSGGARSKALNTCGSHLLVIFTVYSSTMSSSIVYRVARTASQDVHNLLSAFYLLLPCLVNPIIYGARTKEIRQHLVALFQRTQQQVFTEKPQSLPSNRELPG
# Outline: as §1
# 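Also: active if original authors judged signal statistically different from baseline.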
smiles,measurement,setting,value
CCc1ccc(O)cc1,odorant receptor agonist call,UniProt A2ATE5,inactive
same,odorant receptor agonist call,UniProt A2AVB0,inactive
same,odorant receptor agonist call,UniProt E9PVX1,inactive
CCC(C)O (stereo not drawn),odorant receptor agonist call,UniProt A2ATE5,inactive
same,odorant receptor agonist call,UniProt A2AVB0,inactive
same,odorant receptor agonist call,UniProt E9PVX1,inactive
CCc1ncc(C)nc1CC,odorant receptor agonist call,UniProt A2ATE5,inactive
same,odorant receptor agonist call,UniProt A2AVB0,inactive
same,odorant receptor agonist call,UniProt E1BM68,active
same,odorant receptor agonist call,UniProt E9PVX1,inactive
COc1nccnc1C(C)C,odorant receptor agonist call,UniProt A2ATE5,inactive
same,odorant receptor agonist call,UniProt A2AVB0,inactive
same,odorant receptor agonist call,UniProt E1BM68,active
same,odorant receptor agonist call,UniProt E9PVX1,inactive
C=CC(=C)CCC=C(C)C,odorant receptor agonist call,UniProt A2ATE5,inactive
same,odorant receptor agonist call,UniProt A2AVB0,inactive
same,odorant receptor agonist call,UniProt E9PVX1,inactive
CSSSC,odorant receptor agonist call,UniProt A2ATE5,inactive
same,odorant receptor agonist call,UniProt A2AVB0,inactive
same,odorant receptor agonist call,UniProt E9PVX1,inactive
Cc1ccc2c(c1)OCC(=O)CO2,odorant receptor agonist call,UniProt A2ATE5,inactive
same,odorant receptor agonist call,UniProt A2AVB0,inactive
same,odorant receptor agonist call,UniProt E9PVX1,inactive
CC(=O)OCCc1ccccc1,odorant receptor agonist call,UniProt A2ATE5,inactive
same,odorant receptor agonist call,UniProt A2AVB0,inactive
same,odorant receptor agonist call,UniProt E9PVX1,inactive
CCCCCCCOC(=O)C(C)C,odorant receptor agonist call,UniProt A2ATE5,inactive
same,odorant receptor agonist call,UniProt A2AVB0,inactive
same,odorant receptor agonist call,UniProt E9PVX1,inactive
CCCCCCC=CC=O,odorant receptor agonist call,UniProt A2ATE5,inactive
same,odorant receptor agonist call,UniProt A2AVB0,inactive
same,odorant receptor agonist call,UniProt E9PVX1,inactive
OCCc1ccccc1,odorant receptor agonist call,UniProt A2ATE5,inactive
same,odorant receptor agonist call,UniProt A2AVB0,inactive
same,odorant receptor agonist call,UniProt E9PVX1,inactive
CCSSCC,odorant receptor agonist call,UniProt A2ATE5,inactive
same,odorant receptor agonist call,UniProt A2AVB0,inactive
same,odorant receptor agonist call,UniProt E9PVX1,inactive
CC(=O)C=CC1=C(C)CCCC1(C)C,odorant receptor agonist call,UniProt A2ATE5,inactive
same,odorant receptor agonist call,UniProt A2AVB0,inactive
same,odorant receptor agonist call,UniProt E9PVX1,inactive
CCc1nccnc1CC,odorant receptor agonist call,UniProt A2ATE5,inactive
same,odorant receptor agonist call,UniProt A2AVB0,inactive
same,odorant receptor agonist call,UniProt E1BM68,active
same,odorant receptor agonist call,UniProt E9PVX1,inactive
CCCCCCCO,odorant receptor agonist call,UniProt A2ATE5,inactive
same,odorant receptor agonist call,UniProt A2AVB0,inactive
same,odorant receptor agonist call,UniProt A2AVB5,inactive
same,odorant receptor agonist call,UniProt B2RVX8,inactive
same,odorant receptor agonist call,UniProt E9PVX1,inactive
same,odorant receptor agonist call,UniProt E9PX47,inactive
COc1cnccn1,odorant receptor agonist call,UniProt A2ATE5,inactive
same,odorant receptor agonist call,UniProt A2AVB0,inactive
same,odorant receptor agonist call,UniProt E1BM68,active
same,odorant receptor agonist call,UniProt E9PVX1,inactive
CCSCC,odorant receptor agonist call,UniProt A2ATE5,inactive
same,odorant receptor agonist call,UniProt A2AVB0,inactive
same,odorant receptor agonist call,UniProt E9PVX1,inactive
CCCCCCC(C=O)=Cc1ccccc1,odorant receptor agonist call,UniProt A2ATE5,inactive
same,odorant receptor agonist call,UniProt A2AVB0,inactive
same,odorant receptor agonist call,UniProt E9PVX1,inactive
CC(=O)OC1(C)CCC23CC1C(C)(C)C2CCC3C (stereo not drawn),odorant receptor agonist call,UniProt A2ATE5,inactive
same,odorant receptor agonist call,UniProt A2AVB0,inactive
same,odorant receptor agonist call,UniProt E9PVX1,inactive
CC(C)CS,odorant receptor agonist call,UniProt A2ATE5,inactive
same,odorant receptor agonist call,UniProt A2AVB0,inactive
same,odorant receptor agonist call,UniProt E9PVX1,inactive
CCC(C)c1nccnc1OC (stereo not drawn),odorant receptor agonist call,UniProt A2ATE5,inactive
same,odorant receptor agonist call,UniProt A2AVB0,inactive
same,odorant receptor agonist call,UniProt E1BM68,active
same,odorant receptor agonist call,UniProt E9PVX1,inactive
CNc1ccccc1C(=O)OC,odorant receptor agonist call,UniProt A2ATE5,inactive
same,odorant receptor agonist call,UniProt A2AVB0,inactive
same,odorant receptor agonist call,UniProt E9PVX1,inactive
CCCO,odorant receptor agonist call,UniProt A2ATE5,inactive
same,odorant receptor agonist call,UniProt A2AVB0,inactive
same,odorant receptor agonist call,UniProt E9PVX1,inactive
CC=CC(=O)C1=C(C)CCCC1(C)C,odorant receptor agonist call,UniProt A2ATE5,inactive
same,odorant receptor agonist call,UniProt A2AVB0,inactive
same,odorant receptor agonist call,UniProt E9PVX1,inactive
CCCCCCCCCC=CC=O,odorant receptor agonist call,UniProt A2ATE5,inactive
same,odorant receptor agonist call,UniProt A2AVB0,inactive
same,odorant receptor agonist call,UniProt E9PVX1,inactive
CCCCCC(C)O (stereo not drawn),odorant receptor agonist call,UniProt A2ATE5,inactive
same,odorant receptor agonist call,UniProt A2AVB0,inactive
same,odorant receptor agonist call,UniProt E9PVX1,inactive
O=C(O)C1CCC1,odorant receptor agonist call,UniProt A2ATE5,inactive
same,odorant receptor agonist call,UniProt A2AVB0,inactive
same,odorant receptor agonist call,UniProt E9PVX1,inactive
CCCCC(=O)O,odorant receptor agonist call,UniProt A2ATE5,inactive
same,odorant receptor agonist call,UniProt A2AVB0,inactive
same,odorant receptor agonist call,UniProt A2AVB5,inactive
same,odorant receptor agonist call,UniProt B2RVX8,inactive
same,odorant receptor agonist call,UniProt E9PVX1,inactive
same,odorant receptor agonist call,UniProt E9PX47,inactive
CCCC=O,odorant receptor agonist call,UniProt A2ATE5,inactive
same,odorant receptor agonist call,UniProt A2AVB0,inactive
same,odorant receptor agonist call,UniProt E9PVX1,inactive
